From ChEMBL document CHEMBL4373657, “Derivatives of a new heterocyclic system - pyrano[3,4-c][1,2,4]triazolo[4,3-a]pyridines: synthesis, docking analysis and neurotropic activity” (Medchemcomm, 2019)
Calls of active or inactive are those of the source. No cut-off for these calls is given here.

Columns and labels:
Mus musculus [1] = assay: Anticonvulsant activity in ip dosed mouse assessed as reduction in PTZ-induced clonic seizures administered 45 mins before PTZ stimulation; assay type: functional
Method in brief: (§1)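 Outbred mice (18–22 g), 8 per dose. Compounds given i.p. at 10–100 mg kg–1 as a carboxymethylcellulose/Tween-80 suspension, 45 min before s.c. pentylenetetrazole 90 mg kg–1; controls received emulsifier. Endpoint was prevention of clonic seizures. ED50 was derived by Litchfield–Wilcoxon probit analysis.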

Mus musculus [2] = assay: Anticonvulsant activity in mouse assessed as proportion of animals displaying reduction in PTZ-induced clonic seizures at 50 mg/kg, ip administered 45 mins before PTZ stimulation relative to control; assay type: functional; design: scale not given: the % may be the effect or the level left; method in brief: as §1
Mus musculus [3] = assay: Anticonvulsant activity in mouse assessed as reduction in PTZ-induced clonic seizures at 25 mg/kg, ip administered 45 mins before PTZ stimulation; assay type: functional, organism-based; method in brief: as §1
[4] = Neurotoxicity in ip dosed mouse assessed as myorelaxation measured for 2 mins by rotarod test; assay type: toxicity, organism-based; details: in vivo
Method in brief: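 Mice were placed on a corrugated rubber-coated metal rod rotating at 5 rpm, and the number staying on for 2 min was counted. TD50 was derived by Litchfield–Wilcoxon probit analysis.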

[5] = Neurotoxicity in ip dosed mouse assessed as maximum tolerated dose by rotarod test; assay type: toxicity, organism-based; details: in vivo
Method in brief: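 Mice given compounds i.p. at […] to 1800 mg/kg to establish the maximal tolerated dose.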

[6] = Protection index, ratio of TD50 for neurotoxicity in ip dosed mouse to ED50 for anticonvulsant activity in ip dosed mouse; assay type: toxicity, organism-based; details: in vivo, read-out: Ratio TD50/ED50
Mus musculus [7] = assay: Anticonvulsant activity in mouse assessed as MES-induced […] seizures at 10 to 100 mg/kg, ip administered 45 mins before electrical stimulation; assay type: functional, organism-based
Mus musculus [8] = assay: Anticonvulsant activity in mouse assessed as MES-induced tonic seizures at 10 to 100 mg/kg, ip administered 45 mins before electrical stimulation; assay type: functional, organism-based
Method in brief: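 Mice, 8 per dose. Compounds given i.p. at 10, 25, 50, 75 or 100 mg kg–1 in carboxymethylcellulose/Tween-80 suspension, 45 min before maximal electroshock (50 mA, 0.2 s, 50 imp s–1); controls received emulsifier. Endpoint was prevention of the tonic-extensor phase.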

[9] = Neurotoxicity in mouse assessed as motor coordination at 50 to 100 mg/kg, ip by rotarod test; assay type: toxicity, organism-based; details: in vivo
Method in brief: (§2)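 Mice dosed i.p. at 50–100 mg kg–1; reference drugs given at effective anticonvulsant doses. Mice were placed on a corrugated rubber-coated metal rod rotating at 5 rpm, and the number staying on for 2 min was counted. TD50 was derived by Litchfield–Wilcoxon probit analysis.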

Rattus norvegicus [10] = assay: Antianxiety activity in Wistar rat assessed as horizontal movement of animals at 50 mg/kg, ip measured for 5 mins by open field test; assay type: functional, organism-based
Method in brief: (§3)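 Male Wistar rats (120–140 g), n = 8 per compound, control and reference. Single i.p. dose of 50 mg kg–1 as a suspension in methylcarboxycellulose with Tween-80; controls received emulsifier. Daytime, natural light. Over 5 min, horizontal movements, rearings (vertical movements) and cell sniffings were counted.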

Rattus norvegicus [11] = assay: Antianxiety activity in Wistar rat assessed as vertical movement of animals at 50 mg/kg, ip measured for 5 mins by open field test; assay type: functional, organism-based; method in brief: as §3
Mus musculus [12] = assay: Antianxiety activity in mouse assessed as time spent in closed arms at 50 mg/kg, ip measured for 5 mins by elevated plus maze test (reference value: 278.2 secs); assay type: functional
Rattus norvegicus [13] = assay: Antianxiety activity in Wistar rat assessed as increase in number of sniffing cell examinations at 50 mg/kg, ip measured for 5 mins by open field test; assay type: functional, organism-based; method in brief: as §3
Mus musculus [14] = assay: Antianxiety activity in mouse assessed as decrease in number of entries into closed arms at 50 mg/kg, ip measured for 5 mins by elevated plus maze test; assay type: functional, organism-based
Mus musculus [15] = assay: Sedative activity in mouse assessed as time spent in center at 50 mg/kg, ip measured for 5 mins by elevated plus maze test (reference value: 21.8 secs); assay type: functional
Mus musculus [16] = assay: Antianxiety activity in mouse assessed as increase in time spent in open arms at 50 mg/kg, ip measured for 5 mins by elevated plus maze test; assay type: functional
Mus musculus [17] = assay: Antidepressant activity in mouse assessed as latent period of first immobilization at 50 mg/kg, ip measured for 6 mins by forced swimming test (reference value: 92 secs); assay type: functional
Method in brief: (§4)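 Each mouse swam in a glass container (22 cm high, 14 cm diameter) one-third filled with water, under natural light. Over 6 min, latency to first immobilization, total immobilization time and total active swimming time were recorded.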

Mus musculus [18] = assay: Antidepressant activity in mouse assessed as total time of immobilization at 50 mg/kg, ip measured for 6 mins by forced swimming test (reference value: 81 secs); assay type: functional; method in brief: as §4
Mus musculus [19] = assay: Antidepressant activity in mouse assessed as total time of active swimming at 50 mg/kg, ip measured for 6 mins by forced swimming test (reference value: 282 secs); assay type: functional; method in brief: as §4
[20] = Neurotoxicity in mouse assessed as myorelaxation at 50 to 100 mg/kg, ip measured for 2 mins by rotarod test; assay type: toxicity, organism-based; details: in vivo; method in brief: as §2
Mus musculus [21] = assay: Antidepressant activity in mouse assessed as latent period of first immobilization at 5 mg/kg, ip measured for 6 mins by forced swimming test (reference value: 92 secs); assay type: functional; method in brief: as §4
Mus musculus [22] = assay: Antidepressant activity in mouse assessed as total time of immobilization at 5 mg/kg, ip measured for 6 mins by forced swimming test (reference value: 81 secs); assay type: functional; method in brief: as §4
Mus musculus [23] = assay: Antidepressant activity in mouse assessed as total time of active swimming at 5 mg/kg, ip measured for 6 mins by forced swimming test (reference value: 282 secs); assay type: functional; method in brief: as §4
Rattus norvegicus [24] = assay: Antianxiety activity in Wistar rat assessed as increase in number of sniffing cell examinations at 2 mg/kg, ip measured for 5 mins by open field test; assay type: functional, organism-based
Method in brief: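 Male Wistar rats (120–140 g), 8 per group, dosed i.p. as suspension in carboxymethylcellulose with Tween-80; controls given emulsifier. Horizontal movements, rearings and sniffing of cells counted over 5 min in daylight with natural light.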

Mus musculus [25] = assay: Antianxiety activity in mouse assessed as time spent in closed arms at 2 mg/kg, ip measured for 5 mins by elevated plus maze test (reference value: 278.2 secs); assay type: functional
Method in brief: (§5)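 Mice placed at the junction of a raised cruciform maze (two open, two closed opposed arms) facing an open arm. Entries into and time spent in each arm and the centre recorded for 5 min by video tracking and an observer. Compound given i.p. beforehand; controls given emulsifier; P ≤ 0.05.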

Mus musculus [26] = assay: Sedative activity in mouse assessed as time spent in center at 2 mg/kg, ip measured for 5 mins by elevated plus maze test (reference value: 21.8 secs); assay type: functional; method in brief: as §5
Mus musculus [27] = assay: Antianxiety activity in mouse assessed as increase in time spent in open arms at 2 mg/kg, ip measured for 5 mins by elevated plus maze test; assay type: functional; method in brief: as §5
Mus musculus [28] = assay: Antidepressant activity in mouse assessed as latent period of first immobilization at 2 mg/kg, ip measured for 6 mins by forced swimming test (reference value: 92 secs); assay type: functional
Method in brief: (§6)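 Mice swum in a glass cylinder (height 22 cm, diameter 14 cm) one-third filled with water, under natural light. Latency to first immobility, total immobility and total active swimming recorded over 6 min after i.p. dosing; controls given emulsifier.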

Mus musculus [29] = assay: Antidepressant activity in mouse assessed as total time of immobilization at 2 mg/kg, ip measured for 6 mins by forced swimming test (reference value: 81 secs); assay type: functional; method in brief: as §6
Mus musculus [30] = assay: Antidepressant activity in mouse assessed as total time of active swimming at 2 mg/kg, ip measured for 6 mins by forced swimming test (reference value: 282 secs); assay type: functional; method in brief: as §6
Mus musculus [31] = assay: Anticonvulsant activity in mouse assessed as proportion of animals displaying reduction in PTZ-induced clonic seizures at 200 mg/kg, ip administered 45 mins before PTZ stimulation relative to control; assay type: functional; design: scale not given: the % may be the effect or the level left
[32] = Neurotoxicity in mouse assessed as myorelaxation at 100 to 200 mg/kg, ip measured for 2 mins by rotarod test; assay type: toxicity, organism-based; details: in vivo
Method in brief: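 Mice placed on a rubber-coated metal rod rotating at 5 rpm, dosed i.p. Count of animals able to stay on the rod for 2 min. TD50 derived by Litchfield–Wilcoxon probit analysis. Reference drugs given at effective anticonvulsant doses.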

SMILES	ED50 (Mus musculus [1]) [mg/kg]	Activity (Mus musculus [2]) [%]	anticonvulsant activity (active/inactive) (Mus musculus [3])	TD50 at 2 min [4] [mg/kg]	MTD [5] [mg/kg]	selectivity ratio [6]	Activity (Mus musculus [7])	Activity (Mus musculus [8])	Activity [9]	Activity (Rattus norvegicus [10])	Activity (Rattus norvegicus [11])	Time (Mus musculus [12]) [s]	Activity (Rattus norvegicus [13])	Time (Mus musculus [15]) [s]	Time (Mus musculus [16]) [s]	Time (Mus musculus [17]) [s]	Time (Mus musculus [18]) [s]	Time (Mus musculus [19]) [s]	Activity [20]	further results
CC1(C)Cc2c(C#N)c(Nc3ccccc3)n3c(SCCCc4ccccc4)nnc3c2CO1	23	60	Active	560	1250	24	inactive	inactive	Non-Toxic	inactive	inactive	223	Active	67	10	139	115	245	Non-Toxic	inhibition (Mus musculus [14]): Active
CCOC(=O)C(Sc1nnc2c3c(c(C#N)c(Nc4ccccc4)n12)CC(C)(C)OC3)c1ccccc1 (configuration not stated)	44	60	Active	520	1200	11.8	inactive	inactive	Non-Toxic	inactive	inactive	199	Active	95	6	156	76	284	Non-Toxic	–
Cc1ccc(Nc2c(C#N)c3c(c4nnc(SCC(=O)N(c5ccccc5)c5ccccc5)n24)COC(C)(C)C3)cc1	45	60	Active	610	1750	13.5	inactive	inactive	Non-Toxic	inactive	inactive	242	Active	58	6.2	–	–	–	Non-Toxic	Time (Mus musculus [21]): 129 s; Time (Mus musculus [22]): 106 s; Time (Mus musculus [23]): 254 s
CN1C(=O)CN=C(c2ccccc2)c2cc(Cl)ccc21 [DIAZEPAM]	0.5	–	–	–	200	–	inactive	inactive	–	–	–	–	–	–	–	–	–	–	–	Activity (Rattus norvegicus [24]): Active; Time (Mus musculus [25]): 257.5 s; Time (Mus musculus [26]): 42.5 s; Time (Mus musculus [27]): 57 s; Time (Mus musculus [28]): 174 s; Time (Mus musculus [29]): 24 s; Time (Mus musculus [30]): 336 s
CC1(C)Cc2c(C#N)c(Nc3ccccc3)n3c(SCC(=O)N(c4ccccc4)c4ccccc4)nnc3c2CO1	21	80	Active	580	1250	27.6	inactive	inactive	Non-Toxic	inactive	inactive	133	Active	79	88	162	43	317	Non-Toxic	–
COc1ccc(CSc2nnc3c4c(c(C#N)c(Nc5ccc(C)cc5)n23)CC(C)(C)OC4)cc1	44	60	Active	600	1500	13.6	inactive	inactive	Non-Toxic	inactive	inactive	200.6	Active	88	11.4	158	71	289	Non-Toxic	–
CCC1(C)CC(=O)NC1=O (configuration not stated) [ETHOSUXIMIDE]	–	–	–	–	1000	–	inactive	inactive	–	–	–	–	–	–	–	–	–	–	–	Activity (Mus musculus [31]): 60%; Activity [32]: Non-Toxic
CC1(C)Cc2c(C#N)c(Nc3ccccc3)n3c(SCC(=O)c4cccc([N+](=O)[O-])c4)nnc3c2CO1	36	60	Active	490	1000	13.6	inactive	inactive	Non-Toxic	inactive	inactive	241	Active	51	8	147	84	276	Non-Toxic	inhibition (Mus musculus [14]): Active
